Assay: Toxicity liver stage against HepG2, at 10uM
Type: cell-based
Set-up: test concentration 10 uM, cell line HepG2-A16-CD81EGFP
Details: human, HepG2-A16-CD81EGFP cells; read-out: INHIBITION
How it was run: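 Uninfected HepG2-A16-CD81EGFP cells, 3 × 10^3 per well, 1536-well, plated on prespotted compound at 10 μM final, parasite-free screening media added to match infected plates; puromycin 10 μM positive, DMSO 0.5% negative; run in parallel with 48 h PbLuc assay at 37 °C, 5% CO2; viability by CellTiter-Glo luminescence, normalized to controls.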

Row | Compound | cytotoxicity at 10 µM [%]
1 | COc1cn(CC(N)=O)c(CSc2nc(C)cc(C)n2)cc1=O | -30.2
2 | COCC1CC2(CCN(C(=O)c3ccc(F)c(Cl)c3)CC2)CO1 (stereo unspecified) | -131
3 | CCOC(=O)N1CCN(C(=O)c2sc(-c3ccncc3)nc2C)CC1 | -3.3
4 | CNC(=O)c1cc(S(=O)(=O)C(C)C)cs1 | 5.08
5 | COc1cccc(CC(=O)N2CCC(c3ccn4nccc4n3)CC2)c1 | -3.79
6 | Cc1nc(=O)c2ccccc2n1C1=CCN(CC(=O)NC(C)C)CC1 | -7.99
7 | Cc1c[nH]nc1C1CN(c2cnccn2)CCO1 (stereo unspecified) | 4.34
8 | Cc1nccc(C2CCCN(S(=O)(=O)N3CCOCC3)C2)n1 (stereo unspecified) | 6.08
9 | Cc1cc(-c2nccs2)nc(C2CCN(Cc3ccccn3)CC2)n1 | 7.73
10 | COCC(=O)N1CCC(C)(c2cc(O)[nH]n2)CC1 | -6.92
11 | Cc1ncc(-c2ccncc2)c(C2CCN(C(=O)c3ccno3)CC2)n1 | 2.08
12 | CNC(=O)C1(CCCc2cnccn2)CCN1CCc1ccccc1 (stereo unspecified) | -1.23
13 | Cc1cc(C(=O)N(C)C)nc(C2(C)CCCN2c2ccccc2)n1 (stereo unspecified) | 4.89
14 | O=C1NC2(CCN(CC(=O)N3CCOCC3)CC2)Nc2ccc(Br)cc21 | -0.445
15 | CNc1cc(C2CN(C(=O)c3ccccc3)CCO2)nc(C)n1 (stereo unspecified) | 6.1
16 | CNC(=O)c1c[nH]nc1C1CCCN1c1ncccn1 (stereo unspecified) | 10
17 | CC(C)n1c(C2CCCN(Cc3ccnn3C)C2)nc2ccccc21 (stereo unspecified) | -0.0273
18 | O=C(c1cccnc1)N1CCCC(c2cc(C(F)F)n3ncnc3n2)C1 (stereo unspecified) | 0.745
19 | CC(C)C(C)NC(=O)c1cccn1Cc1cccnc1 (stereo unspecified) | -44
20 | Cc1ccc(S(=O)(=O)Nc2ccc(-n3ccnc3C)nc2)cc1N(C)C | -3.78
21 | Cc1noc(C(C)C)c1C(=O)NCC1CCCN1Cc1ccccc1 (stereo unspecified) | -4.45

Row | Compound | cytotoxicity at 10 µM [%]
22 | CSc1c[nH]nc1NS(=O)(=O)c1ccc(C)c(C)c1 | 1.79
23 | CCC(c1ccc(F)cc1F)S(=O)(=O)CCO (stereo unspecified) | -137
24 | CC(=O)N1CCCN(C(=O)NCC2(c3cccs3)CCCC2)CC1 | 3.23
25 | CC(C)CC(CO)NS(=O)(=O)Cc1ccon1 (stereo unspecified) | -3.33
26 | COc1ccc(Cl)c(NCC(=O)NCC(=O)N2CCCC2)c1 | -5.7
27 | CC(C)(C)NC(=O)C1CSCN1S(=O)(=O)c1ccccc1S(C)(=O)=O (stereo unspecified) | -4.04
28 | CC(C)C(=O)NCCC(=O)N1CCN(c2ccccn2)CC1 | -6.13
29 | O=C(NCCn1ccnc1)c1cncc(Br)c1 | 17.7
30 | CCCN(CC(F)F)c1cc(COC)nc2ncnn12 | -3.22
31 | Cn1nnnc1SC1CCN(c2ccccc2Cl)C1=O (stereo unspecified) | 5.12
32 | N#Cc1ccc(CNc2cnn(CCN3CCOCC3)c2)cc1 | -5.75
33 | CCNC(=O)CCC(=O)NC1(c2cccc(C(F)(F)F)c2)CCC1 | -39.8
34 | CC(C)c1nc(C2CCCN2CCNS(C)(=O)=O)no1 (stereo unspecified) | 3.33
35 | CC(C1CC1)N(C)C(=O)c1cnc(-c2ccc3c(c2)OCO3)s1 (stereo unspecified) | -7.06
36 | O=C(Cc1ccccn1)N1C[C@H]2CN(Cc3ccccn3)C[C@H]2C1 | -108
37 | CS(=O)(=O)N1CCOCC2(CCN(c3cnccn3)CC2)C1 | -107
38 | CN(C)C(=O)C1CCC2(CCN(C(=O)Nc3ccccc3)CC2)O1 (stereo unspecified) | -106
39 | CN(C)C(=O)c1cnc2n1CCN(Cc1ccncc1)C2 | -69.4
40 | CNC(=O)[C@@]12CCO[C@@H]1CCN(Cc1c(C)noc1C)C2 | -70.5
41 | Cc1ccc(C(=O)N2C[C@@H]3COC[C@]3(COc3cccnc3)C2)cn1 | -3.91
42 | CCO[C@H]1CO[C@@]2(CCCN(S(=O)(=O)c3ccccc3)C2)C1 | 4.42

Row | Compound | cytotoxicity at 10 µM [%]
43 | COCCn1ccnc1CN1CCc2[nH]cnc2C1c1ccccn1 (stereo unspecified) | -3.3
44 | CNCc1cn(CC2CCN(CC(C)(C)CN3CCCC3)CC2)nn1 | -1.58
45 | Cc1cc2ccccc2n1CCC(=O)N1CCCCC1CCO (stereo unspecified) | 10.4
46 | CC(C)OC(=O)N1CCCCC1CCn1cccn1 (stereo unspecified) | -1.17
47 | CCN(C)S(=O)(=O)NCC1CCN(Cc2ccccc2C)CC1 | -4.93
48 | COc1cccc([C@@H]2CCN(Cc3[nH]nc(C)c3Cl)C[C@H]2O)c1 | -3.26
49 | CC(C)(O)c1cn(C2CCN(C(=O)CCc3ccncc3)CC2)nn1 | -5.32
50 | CN1CC[C@H]2CN(C(=O)c3ccc4sc5c(c4c3)CCNC5=O)C[C@H]21 | -0.193
51 | CNCc1n[nH]c(=O)n1CC1CCCCC1 | -46.5
52 | COCCN1CC2(CCCN(Cc3cc(=O)c(OC)co3)C2)CCC1=O (stereo unspecified) | -40
53 | O=C(N[C@@H]1CCN(c2nc3ccccc3o2)C[C@H]1O)c1cnccn1 | 3.52
54 | CCc1cccc(OC2CN(C(=O)[C@@H](N)CCSC)C2)c1 | 0.684
55 | CCC(C(=O)N(C)CCC1=CCN(C)CC1)c1ccccc1 (stereo unspecified) | -10.9
56 | COc1ccc(CC(=O)N2CC[C@H](CO)[C@H](O)C2)c(OC)c1 | -0.392
57 | COc1ccc(CN2CCCC(Nc3cccc(F)c3)C2)cc1O (stereo unspecified) | 5.76
58 | c1cc2c(cc1CN(Cc1nc(C3CC3)no1)C1CCCC1)OCO2 | -10.6
59 | c1ccc(Cc2nnc(CN3CCCC3Cn3cccn3)o2)cc1 (stereo unspecified) | -11.7
60 | COc1c(CNCc2ccccc2Cn2ccnc2)c(C)nn1C | -9.2
61 | Cc1cc(C(=O)NCC(c2ccsc2)N(C)C)no1 (stereo unspecified) | -18.3
62 | CN(C)c1cc(CNC(=O)c2cccc(F)c2)ccn1 | -13.5
63 | NC(=O)NC(=O)CN1CCN(c2nccs2)CC1 | -17.9

Row | Compound | cytotoxicity at 10 µM [%]
64 | c1ccc(CN2CCCC(Cn3cncn3)C2)nc1 (stereo unspecified) | -9.93
65 | Cc1ncsc1C(=O)NCCNc1ncccc1C#N | -21.5
66 | Cc1cccc2[nH]cc(CC(=O)N3CCC(Nc4cccnn4)CC3)c12 | -8.45
67 | CCc1ccc(CNC(=O)N2CCN(Cc3cc(C)no3)CC2)s1 | 1.45
68 | CCc1ncc(CN(C)C(=O)Nc2cccnc2N2CCCC2)s1 | -8.43
69 | Cn1ncc2c(=O)[nH]c(CN3CCCC3Cc3ccccc3)nc21 (stereo unspecified) | -6.56
70 | CC(C)c1ncncc1C(=O)N1CCCN(Cc2cccs2)CC1 | -7.42
71 | O=C(NCc1cc[nH]n1)NCC(c1ccc(F)cc1)N1CCOCC1 (stereo unspecified) | -7.77
72 | Cc1nc(-c2ccc(CO)cc2)cc(C2CCNCC2)n1 | 12.3
73 | Cn1ccc(C(=O)N2C[C@@H]3CCN(c4cnccn4)C[C@@H]3C2)n1 | -106
74 | CN(C)C(=O)CO[C@H]1CO[C@@]2(CCN(Cc3ccsc3)C2)C1 | -111
75 | N#Cc1ccc(C(=O)N2CC[C@H]3[C@@H]2CCC(=O)N3c2cccnc2)cc1 | 1.77
76 | Cc1ccc2c(c1)CN(C(=O)c1ccccc1F)C(CN(C)C)CO2 (stereo unspecified) | 4.66
77 | Cc1cc(CN2CC[C@H]3C(=O)N(c4ccsc4)CCO[C@H]3C2)no1 | -69.2
78 | COCCN1C(=O)CC(c2cccnc2)C12CCN(C(=O)C1CC1)CC2 (stereo unspecified) | -104
79 | O=C(c1ccco1)N1CC[C@@H](N2CCOCC2)[C@@H]1Cc1ccncc1 | -78.2
80 | CC(C)N1CCc2c(CNC(=O)c3nccn3C)cncc2C1 | -106
81 | CC(C)NC(=O)[C@H]1C[C@H]2CN(C(=O)NC(C)C)C[C@@H]1O2 | -105
